Laboratory results as given in ChEMBL document CHEMBL4725432, “Dethioacylation by Sirtuins 1-3: Considerations for Drug Design Using Mechanism-Based Sirtuin Inhibition” (ACS Med Chem Lett, 2020).
Active and inactive are the calls of the source. The rule behind the calls is not given here. Non-standard residues stand in square brackets, D forms with d. Residues, ends and D or L forms follow the SMILES beside them. *: point of attachment. Lys(Thioacetyl) = CC(=S)NCCCC[C@H](N)C(=O)O; AMC = Cc1cc(=O)oc2cc(N*)ccc12; Cbz = O=C(OCc1ccccc1)*; Propionyl = CCC(=O)*; Butyryl = CCCC(=O)*; NHiPr = CC(C)N*

Biological target: T1, NAD-dependent protein deacetylase sirtuin-1 (Homo sapiens) (UniProt Q96EB6)
T1 sequence (whole entry): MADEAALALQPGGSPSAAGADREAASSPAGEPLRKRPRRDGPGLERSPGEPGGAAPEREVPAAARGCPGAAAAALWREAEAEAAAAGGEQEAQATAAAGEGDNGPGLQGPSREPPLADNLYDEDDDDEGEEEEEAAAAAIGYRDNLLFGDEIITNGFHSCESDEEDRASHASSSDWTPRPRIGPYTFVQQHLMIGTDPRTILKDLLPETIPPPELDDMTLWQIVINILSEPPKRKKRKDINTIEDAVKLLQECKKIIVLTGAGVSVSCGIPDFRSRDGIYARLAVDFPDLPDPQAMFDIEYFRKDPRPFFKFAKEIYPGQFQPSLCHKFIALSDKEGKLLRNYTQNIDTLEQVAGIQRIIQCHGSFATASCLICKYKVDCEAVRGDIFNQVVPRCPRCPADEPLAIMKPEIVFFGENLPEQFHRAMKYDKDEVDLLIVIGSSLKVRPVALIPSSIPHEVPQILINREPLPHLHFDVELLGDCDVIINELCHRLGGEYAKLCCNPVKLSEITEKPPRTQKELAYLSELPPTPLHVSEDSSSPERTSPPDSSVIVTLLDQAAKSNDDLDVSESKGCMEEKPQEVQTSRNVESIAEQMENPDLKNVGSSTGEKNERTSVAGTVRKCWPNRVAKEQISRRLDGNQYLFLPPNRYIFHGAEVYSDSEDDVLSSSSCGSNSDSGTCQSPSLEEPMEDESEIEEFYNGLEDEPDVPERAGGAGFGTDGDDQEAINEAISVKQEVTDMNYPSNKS
Experiment: Inhibition of human N-terminal GST-tagged SIRT1 (193 to 741 residues) expressed in Escherichia coli preincubated with NAD+ for 30 mins using Ac-Gln-Pro-Lys-Lys(Ac)-AMC (oxo-10) as substrate at 1 to 100 uM measured after 90 mins by fluorescence assay
Conditions: dose microM 1-100, time 120.0 min
Summary of the method: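 Recombinant SIRT1 (100 nM) preincubated 30 min with compound, either with or without NAD+ (500 μM), before the fluorogenic deacetylation read-out. Single-dose %-inhibition. Two independent experiments in duplicate, standard deviation.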

| inhibition | Compound |
| --- | --- |
| Active | CNC(=S)NCCCC[C@H](NC(=O)OCc1ccccc1)C(=O)N[C@@H](Cc1c[nH]c2ccccc12)C(=O)NC(C)C |

Biological target: T1, NAD-dependent protein deacetylase sirtuin-1 (Homo sapiens)
Experiment: Inhibition of human recombinant N-terminal GST-tagged SIRT1 (193 to 741 residues) deacetylation activity in presence of substrate and NAD+ at 15 uM after 15 mins by reversed-phase UPLC-MS analysis relative to control
Set-up: scale not given: the % may be the effect or the level left
Conditions: not given

| Activity | Compound |
| --- | --- |
| > 80% | CC(=O)NCCCC[C@H](NC(=O)OCc1ccccc1)C(=O)N[C@@H](Cc1c[nH]c2ccccc12)C(=O)NC(C)C (Cbz-Lys(Ac)-Trp-NHiPr) |

Biological target: T2, NAD-dependent protein deacetylase sirtuin-3, mitochondrial (Homo sapiens) (UniProt Q9NTG7)
T2 sequence (whole entry): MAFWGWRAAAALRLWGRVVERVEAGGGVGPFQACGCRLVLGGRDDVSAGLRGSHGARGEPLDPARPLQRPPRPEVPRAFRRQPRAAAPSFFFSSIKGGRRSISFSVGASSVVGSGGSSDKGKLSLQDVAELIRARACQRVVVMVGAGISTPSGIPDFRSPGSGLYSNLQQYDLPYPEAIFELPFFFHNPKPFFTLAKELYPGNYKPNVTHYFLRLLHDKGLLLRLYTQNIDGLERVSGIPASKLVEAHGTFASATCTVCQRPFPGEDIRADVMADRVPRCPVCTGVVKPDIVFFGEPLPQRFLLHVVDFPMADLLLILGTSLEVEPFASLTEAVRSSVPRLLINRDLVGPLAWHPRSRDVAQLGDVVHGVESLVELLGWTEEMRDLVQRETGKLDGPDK
Experiment: Inhibition of human recombinant N-terminal GST-tagged SIRT3 (102 to 399 residues) deacetylation activity in presence of substrate and NAD+ at 15 uM after 60 mins measured by reversed-phase UPLC-MS analysis relative to control
Conditions: not given

| inhibition | Compound |
| --- | --- |
| 54% | CC(=O)NCCCC[C@H](NC(=O)OCc1ccccc1)C(=O)N[C@@H](Cc1c[nH]c2ccccc12)C(=O)NC(C)C (Cbz-Lys(Ac)-Trp-NHiPr) |

Biological target: T3, NAD-dependent protein deacetylase sirtuin-2 (Homo sapiens) (UniProt Q8IXJ6)
T3 sequence (whole entry): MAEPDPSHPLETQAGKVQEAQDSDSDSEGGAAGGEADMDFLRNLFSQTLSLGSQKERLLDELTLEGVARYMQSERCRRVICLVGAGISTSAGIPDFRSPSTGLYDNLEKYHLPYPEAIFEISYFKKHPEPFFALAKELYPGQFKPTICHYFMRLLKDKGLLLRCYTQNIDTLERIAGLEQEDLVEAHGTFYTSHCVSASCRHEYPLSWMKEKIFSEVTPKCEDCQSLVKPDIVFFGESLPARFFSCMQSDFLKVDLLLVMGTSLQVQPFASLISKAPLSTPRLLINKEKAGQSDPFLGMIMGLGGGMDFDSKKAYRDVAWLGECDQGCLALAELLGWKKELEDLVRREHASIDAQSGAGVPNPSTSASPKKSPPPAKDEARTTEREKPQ
Experiment: Inhibition of human recombinant C-terminal His-tagged SIRT2 (50 to 356 residues) deacetylation activity in presence of substrate and NAD+ incubated for 60 mins measured after 90 mins by fluorescence assay
Conditions: not given
Summary of the method: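 Recombinant SIRT2 (100 nM or 250 nM) incubated with fluorogenic thioacyl or oxo lysine-AMC substrates plus NAD+. Deacylation read by fluorescence. Two independent experiments in duplicate, standard deviation.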

| inhibition | Compound |
| --- | --- |
| Active | CCC(=O)NCCCC[C@H](NC(=O)[C@H](CCCCN)NC(=O)[C@@H]1CCCN1C(=O)[C@H](CCC(N)=O)NC(C)=O)C(=O)Nc1ccc2c(C)cc(=O)oc2c1 (Ac-QPKK(Propionyl)-{AMC}) |
| inactive | CC(=O)NCCCC[C@H](NC(=O)OCc1ccccc1)C(=O)N[C@@H](Cc1c[nH]c2ccccc12)C(=O)NC(C)C (Cbz-Lys(Ac)-Trp-NHiPr) |
| Active | CC(=O)NCCCC[C@H](NC(=O)[C@H](CCCCN)NC(=O)[C@@H]1CCCN1C(=O)[C@H](CCC(N)=O)NC(C)=O)C(=O)Nc1ccc2c(C)cc(=O)oc2c1 (Ac-QPKK(Ac)-{AMC}) |
| Active | CCCC(=O)NCCCC[C@H](NC(=O)[C@H](CCCCN)NC(=O)[C@@H]1CCCN1C(=O)[C@H](CCC(N)=O)NC(C)=O)C(=O)Nc1ccc2c(C)cc(=O)oc2c1 (Ac-QPKK(Butyryl)-{AMC}) |

Tested on: HEK293
Experiment: Inhibition of deacetylation activity in HEK293 cell lysate incubated with substrate for 2 hrs at 50 uM measured after 90 mins by fluorescence assay
Type: functional, subcellular
Conditions: Homo sapiens
Summary of the method: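 Fluorogenic thioacyl or acyl lysine-AMC substrates incubated with fresh HEK293 cell lysate (~65 μg). Deacylation measured by fluorescence. Two independent experiments in duplicate, standard deviation.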

| Compound | Activity |
| --- | --- |
| CCC(=S)NCCCC[C@H](NC(=O)[C@H](CCCCN)NC(=O)[C@@H]1CCCN1C(=O)[C@H](CCC(N)=O)NC(C)=O)C(=O)Nc1ccc2c(C)cc(=O)oc2c1 | Active |
| CCC(=O)NCCCC[C@H](NC(=O)[C@H](CCCCN)NC(=O)[C@@H]1CCCN1C(=O)[C@H](CCC(N)=O)NC(C)=O)C(=O)Nc1ccc2c(C)cc(=O)oc2c1 (Ac-QPKK(Propionyl)-{AMC}) | Active |
| CC(=O)NCCCC[C@H](NC(=O)[C@H](CCCCN)NC(=O)[C@@H]1CCCN1C(=O)[C@H](CCC(N)=O)NC(C)=O)C(=O)Nc1ccc2c(C)cc(=O)oc2c1 (Ac-QPKK(Ac)-{AMC}) | Active |
| CCCC(=O)NCCCC[C@H](NC(=O)[C@H](CCCCN)NC(=O)[C@@H]1CCCN1C(=O)[C@H](CCC(N)=O)NC(C)=O)C(=O)Nc1ccc2c(C)cc(=O)oc2c1 (Ac-QPKK(Butyryl)-{AMC}) | Active |
| CCCC(=S)NCCCC[C@H](NC(=O)[C@H](CCCCN)NC(=O)[C@@H]1CCCN1C(=O)[C@H](CCC(N)=O)NC(C)=O)C(=O)Nc1ccc2c(C)cc(=O)oc2c1 | Active |
| CC(=O)N[C@@H](CCC(N)=O)C(=O)N1CCC[C@H]1C(=O)N[C@@H](CCCCN)C(=O)N[C@@H](CCCCNC(C)=S)C(=O)Nc1ccc2c(C)cc(=O)oc2c1 (Ac-QPK[Lys(Thioacetyl)]-{AMC}) | Active |

Tested on: not listed separately
Experiment: Metabolic stability of compound in human serum assessed as half life incubated for >10 mins measured after 90 mins by HPLC analysis
Type: ADME, cell-free
Conditions: not given

| half-life | Compound |
| --- | --- |
| < 1 h | CNC(=S)NCCCC[C@H](NC(=O)OCc1ccccc1)C(=O)N[C@@H](Cc1c[nH]c2ccccc12)C(=O)NC(C)C |

Tested on: not listed separately
Experiment: Metabolic stability of compound in human serum assessed as drug degradation incubated for >10 mins measured after 90 mins by HPLC analysis
Type: ADME, cell-free
Conditions: 1.5 h

| Activity | Compound |
| --- | --- |
| Not Active | CNC(=S)NCCCC[C@H](NC(=O)OCc1ccccc1)C(=O)N[C@@H](Cc1c[nH]c2ccccc12)C(=O)NC(C)C |

Biological target: T1, NAD-dependent protein deacetylase sirtuin-1 (Homo sapiens)
Experiment: Inhibition of SIRT1 in HEK293 cells assessed as increase in p53 acetylation co-treated with TSA at 25 uM for 6 hrs by western blot analysis
Type: cell-based
Conditions: not given
Summary of the method: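 HEK293 cells exposed 6 h to compound at 25 μM together with TSA (1 μM). Whole-cell lysates immunoblotted for Ac-p53 (K382) and total p53. Ratio Ac-p53/p53 normalized to DMSO control. Two independent experiments in duplicate, SEM.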

| inhibition | Compound |
| --- | --- |
| Active | CNC(=S)NCCCC[C@H](NC(=O)OCc1ccccc1)C(=O)N[C@@H](Cc1c[nH]c2ccccc12)C(=O)NC(C)C |
| inactive | Cc1cc(C)nc(SCC(=O)Nc2ncc(Cc3cccc4ccccc34)s2)n1 |

Biological target: T3, NAD-dependent protein deacetylase sirtuin-2 (Homo sapiens)
Experiment: Inhibition of human recombinant C-terminal His-tagged SIRT2 (50 to 356 residues) deacetylation activity in presence of substrate and NAD+ at 15 uM incubated 15 to 60 mins by reversed-phase UPLC-MS analysis
Conditions: time min 15-60

| inhibition | Compound |
| --- | --- |
| inactive | CC(=O)NCCCC[C@H](NC(=O)OCc1ccccc1)C(=O)N[C@@H](Cc1c[nH]c2ccccc12)C(=O)NC(C)C (Cbz-Lys(Ac)-Trp-NHiPr) |
